Test results reported in the array DNA melting data of Ke et al. (doi:10.1101/2024.01.08.574731).

Experiments:
[1] = melting temperature; fluorescence melt of hairpins on a sequencing array, two-state fit, raised by 9.35 °C to match UV melts; settings: sodium 0.088 M
How it was run: (§1)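 In 50 mM Na-HEPES pH 8.0 containing 25 mM NaCl, hairpins from the library on a sequenced MiSeq flow cell were imaged for Cy3 fluorescence at 2.5 °C steps up to 60 °C, with Cy3 and quencher oligos annealed. After normalisation to pre-quench Cy3 and to control constructs, two-state fits with bootstrapping gave melting temperature and folding enthalpy. Four replicates were combined by inverse-variance weighting, and fitted temperatures were shifted up by 9.35 °C to match UV melts.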

[2] = folding enthalpy; higher = less favourable; fluorescence melt of hairpins on a sequencing array, two-state fit; settings: sodium 0.088 M
How it was run: as §1

## GATGAGGGAAACCTCATC (((((((....)))))))
[1]
  Tm: 58.4 °C
[2]
  folding enthalpy: -39.6 kcal/mol

## GCACATCCGAAAGGATGC (((..(((....))))))
[1]
  Tm: 37.4 °C
[2]
  folding enthalpy: -8.29 kcal/mol

## GACTACGAAAGTAACGTC ((((((....)))..)))
[1]
  Tm: 31.8 °C
[2]
  folding enthalpy: -16 kcal/mol

## GGTTGTGGAAACATGACC (((..((....))..)))
[1]
  Tm: 39.2 °C
[2]
  folding enthalpy: -30.9 kcal/mol

## CGCACGCGGAAACGCGCG (((..(((....))))))
[1]
  Tm: 57 °C
[2]
  folding enthalpy: -9.61 kcal/mol

## GATCATGTAATGATC ((((((...))))))
[1]
  Tm: 57.4 °C
[2]
  folding enthalpy: -39.8 kcal/mol

## GCGGGCGAAAGCCTCGC ((((((....))).)))
[1]
  Tm: 66.3 °C
[2]
  folding enthalpy: -21.9 kcal/mol

## GTCCGCGAAAGCGTGAC ((((((....))).)))
[1]
  Tm: 58 °C
[2]
  folding enthalpy: -19.8 kcal/mol

## GCTCCAGGAAACCAGAGC ((((..(....)..))))
[1]
  Tm: 34.4 °C
[2]
  folding enthalpy: -19.4 kcal/mol

## GCCTAGCGAAAGCTAAGC ((.((((....)))).))
[1]
  Tm: 48.9 °C
[2]
  folding enthalpy: -17.1 kcal/mol

## GTGTCCCGAAAGGGCAC (((.(((....))))))
[1]
  Tm: 65.2 °C
[2]
  folding enthalpy: -26.1 kcal/mol

## GTGGGGGGAAACTCCCAC (((((.(....).)))))
[1]
  Tm: 56.2 °C
[2]
  folding enthalpy: -35.3 kcal/mol

## GTTGTCGAAAGACCAAC ((((((....))).)))
[1]
  Tm: 38 °C
[2]
  folding enthalpy: -20.4 kcal/mol

## GGCCCCGAAAGGGAAGCC ((((((....)))..)))
[1]
  Tm: 55.4 °C
[2]
  folding enthalpy: -28.2 kcal/mol

## GTCAGTGGAAACACTGGC (.(((((....))))).)
[1]
  Tm: 54.7 °C
[2]
  folding enthalpy: -24.8 kcal/mol

## GCGTTGCGAAAGCTGCGC (((..((....))..)))
[1]
  Tm: 65.1 °C
[2]
  folding enthalpy: -36.3 kcal/mol

## GAAGACGGAAACGTTTTC (((.(((....))).)))
[1]
  Tm: 41.1 °C
[2]
  folding enthalpy: -32.6 kcal/mol

## GCGTGGACGAAAGTCCGC (((..(((....))))))
[1]
  Tm: 52.8 °C
[2]
  folding enthalpy: -11.3 kcal/mol

## GATCGTCCGAACGATC ((((((....))))))
[1]
  Tm: 55.2 °C
[2]
  folding enthalpy: -39.2 kcal/mol

## GATCGATACGTCGATC ((((((....))))))
[1]
  Tm: 54.5 °C
[2]
  folding enthalpy: -38.6 kcal/mol

## GGTACCGAAAGGTTCACC ((((((....)))..)))
[1]
  Tm: 34.4 °C
[2]
  folding enthalpy: -13.6 kcal/mol

## GATCGTCTCGACGATC ((((((....))))))
[1]
  Tm: 65.3 °C
[2]
  folding enthalpy: -40.9 kcal/mol

## GGGAAGGGAAACTTTCCC (((((.(....).)))))
[1]
  Tm: 45.5 °C
[2]
  folding enthalpy: -26 kcal/mol

## GGCATCGAAAGATCAGCC ((((((....)))..)))
[1]
  Tm: 39.2 °C
[2]
  folding enthalpy: -25 kcal/mol

## GAGACGAAAGTCTC (((((....)))))
[1]
  Tm: 67.1 °C
[2]
  folding enthalpy: -23.1 kcal/mol

## GGACGAGGAAACTCGCCC ((.((((....)))).))
[1]
  Tm: 51.7 °C
[2]
  folding enthalpy: -23.3 kcal/mol

## GATCCCCTCTGGGATC ((((((....))))))
[1]
  Tm: 60.3 °C
[2]
  folding enthalpy: -29 kcal/mol

## GGCCGCGAAAGCGTAGCC ((((((....)))..)))
[1]
  Tm: 61 °C
[2]
  folding enthalpy: -22.5 kcal/mol

## GATCTCGAGGAGATC ((((((...))))))
[1]
  Tm: 52.8 °C
[2]
  folding enthalpy: -34.5 kcal/mol

## GCATACCGAAAGGTTTGC (((.(((....))).)))
[1]
  Tm: 54.4 °C
[2]
  folding enthalpy: -42.2 kcal/mol

## GCACGCGAAAGCGGGTGC ((((((....)))..)))
[1]
  Tm: 66.1 °C
[2]
  folding enthalpy: -17.4 kcal/mol

## GCACGGCGAAAGCCTTGC (((.(((....))).)))
[1]
  Tm: 54.2 °C
[2]
  folding enthalpy: -54.8 kcal/mol

## GTGCAGGGAAACCTACAC (((.(((....))).)))
[1]
  Tm: 41.5 °C
[2]
  folding enthalpy: -31.9 kcal/mol

## GAACTAGGAAACTAGCTC ((.((((....)))).))
[1]
  Tm: 29 °C
[2]
  folding enthalpy: -21.3 kcal/mol

## GCCAGCGGAAACGCCAGC ((..(((....)))..))
[1]
  Tm: 39 °C
[2]
  folding enthalpy: -13.7 kcal/mol

## GTCTGCGAAAGCACGGAC ((((((....)))..)))
[1]
  Tm: 38.9 °C
[2]
  folding enthalpy: -15.2 kcal/mol

## GTCTGCGAAAGCAAGGAC ((((((....)))..)))
[1]
  Tm: 43.2 °C
[2]
  folding enthalpy: -17.5 kcal/mol

## GATCCAGTGTGGATC ((((((...))))))
[1]
  Tm: 51.6 °C
[2]
  folding enthalpy: -33 kcal/mol

## GAGCTGGGAAACCGGCTC ((((.((....)).))))
[1]
  Tm: 59.2 °C
[2]
  folding enthalpy: -38.5 kcal/mol

## GCTCGAGAAATCGAGC ((((((....))))))
[1]
  Tm: 66.5 °C
[2]
  folding enthalpy: -37.4 kcal/mol

## GATCTCCCAGGAGATC ((((((....))))))
[1]
  Tm: 56.8 °C
[2]
  folding enthalpy: -36.4 kcal/mol

## GACTGGGCGAAAGCCGTC (((..(((....))))))
[1]
  Tm: 56.1 °C
[2]
  folding enthalpy: -10.4 kcal/mol

## GCTTACGAAAGTAAAAGC ((((((....)))..)))
[1]
  Tm: 41.7 °C
[2]
  folding enthalpy: -27.5 kcal/mol

## GACTAGGGAAACTTAGTC (((((.(....).)))))
[1]
  Tm: 37.9 °C
[2]
  folding enthalpy: -30.1 kcal/mol

## GATCACACATGTGATC ((((((....))))))
[1]
  Tm: 57.9 °C
[2]
  folding enthalpy: -38.1 kcal/mol

## GCAAACGAAAGTTGTTGC ((((((....)))..)))
[1]
  Tm: 32.9 °C
[2]
  folding enthalpy: -22.5 kcal/mol

## GGATTTACGAAAGTATCC (((..(((....))))))
[1]
  Tm: 31 °C
[2]
  folding enthalpy: -21 kcal/mol

## GCTTCCGAAAGGATAGC ((((((....))).)))
[1]
  Tm: 48.7 °C
[2]
  folding enthalpy: -24.9 kcal/mol

## TCGGTGAAAACCGA (((((....)))))
[1]
  Tm: 53 °C
[2]
  folding enthalpy: -17.7 kcal/mol

## GCACACGAAAGTGGGTGC ((((((....)))..)))
[1]
  Tm: 53.5 °C
[2]
  folding enthalpy: -24.1 kcal/mol

## GCCCTGCGAAAGCATGGC (((.(((....))).)))
[1]
  Tm: 56.3 °C
[2]
  folding enthalpy: -48.3 kcal/mol

## GCCGAGCGAAAGCTGGC (((.(((....))))))
[1]
  Tm: 68.6 °C
[2]
  folding enthalpy: -25.1 kcal/mol

## GTTTTCACGAAAGTGAAC (((..(((....))))))
[1]
  Tm: 35.4 °C
[2]
  folding enthalpy: -10.3 kcal/mol

## GCCACCGAAAGGTAGGGC ((((((....)))..)))
[1]
  Tm: 52.7 °C
[2]
  folding enthalpy: -27.6 kcal/mol

## GATCATTGCAATGATC ((((((....))))))
[1]
  Tm: 52.3 °C
[2]
  folding enthalpy: -44.8 kcal/mol

## GCACGACCGAAAGGTTGC (((..(((....))))))
[1]
  Tm: 38.1 °C
[2]
  folding enthalpy: -14.4 kcal/mol

## GGAGAAGCGAAAGCTTCC (((..(((....))))))
[1]
  Tm: 42.7 °C
[2]
  folding enthalpy: -9.26 kcal/mol

## GCCTGGCGAAAGCAGGGC (((..((....))..)))
[1]
  Tm: 65.6 °C
[2]
  folding enthalpy: -26.7 kcal/mol

## GCATGGGGAAACTCATGC (((((.(....).)))))
[1]
  Tm: 51.9 °C
[2]
  folding enthalpy: -40.3 kcal/mol

## GTAAGCGAAAGCTTTTAC ((((((....)))..)))
[1]
  Tm: 29.7 °C
[2]
  folding enthalpy: -11.8 kcal/mol

## GGGAGCGAAAGCTTACCC ((((((....)))..)))
[1]
  Tm: 42.5 °C
[2]
  folding enthalpy: -16.9 kcal/mol

## GATCTAGGGCTAGATC ((((((....))))))
[1]
  Tm: 43.5 °C
[2]
  folding enthalpy: -32.9 kcal/mol

## GATCACAGGAGTGATC ((((((....))))))
[1]
  Tm: 54.8 °C
[2]
  folding enthalpy: -38.2 kcal/mol

## CGCATCGGAAACGAAGCG (((.(((....))).)))
[1]
  Tm: 51.7 °C
[2]
  folding enthalpy: -31.2 kcal/mol

## GGCTCTGGAAACGGAGCC (((((.(....).)))))
[1]
  Tm: 60 °C
[2]
  folding enthalpy: -47.1 kcal/mol

## GTGGTCGAAAGACACCAC ((((((....)))..)))
[1]
  Tm: 42.4 °C
[2]
  folding enthalpy: -15.6 kcal/mol

## GATCAGGACCTGATC ((((((...))))))
[1]
  Tm: 49.6 °C
[2]
  folding enthalpy: -40.4 kcal/mol

## CGTACGGAAACGTAACG ((((((....))).)))
[1]
  Tm: 45.3 °C
[2]
  folding enthalpy: -28.7 kcal/mol

## GGATAGTCGAAAGACTCC (((..(((....))))))
[1]
  Tm: 33.1 °C
[2]
  folding enthalpy: -13.6 kcal/mol
